Results reported in ChEMBL document CHEMBL4808178 (J Med Chem, 2021).
Active and inactive are the calls of the source. The rule behind the calls is not given here.

What was measured:
HT-29 = assay: Cytotoxicity against human HT-29 cells assessed as reduction in cell viability incubated for 72 hrs by MTT assay; type: functional, cell-based; details: HT-29, 72 h
HCT-116 [1] = assay: Cytotoxicity against human HCT-116 cells assessed as reduction in cell viability incubated for 72 hrs by MTT assay; type: functional, cell-based; details: HCT-116, 72 h
Outline: (§1)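 About 5 × 10³ cells/well, seeded overnight at 37 °C, 5% CO₂, in DMEM or RPMI-1640 with 10% FBS and antibiotics. DMSO-dissolved compounds diluted in medium, exposure 72 h.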

T-24 = assay: Cytotoxicity against human T24 cells assessed as reduction in cell viability incubated for 72 hrs by MTT assay; type: functional, cell-based; details: T-24, 72 h; outline: as §1
MCF7 = assay: Cytotoxicity against human MCF7 cells assessed as reduction in cell viability incubated for 72 hrs by MTT assay; type: functional, cell-based; details: MCF7, 72 h; outline: as §1
PC-3 = assay: Cytotoxicity against human PC3 cells assessed as reduction in cell viability incubated for 72 hrs by MTT assay; type: functional, cell-based; details: PC-3, 72 h; outline: as §1
L02 = assay: Cytotoxicity against human L02 cells assessed as reduction in cell viability incubated for 72 hrs by MTT assay; type: cell-based; details: L02, 72 h; outline: as §1
[2] = target: Dual specificity protein kinase CLK2 (Homo sapiens, UniProt P49760); assay: Inhibition of human CLK2 incubated for 2 hrs
Chain of Dual specificity protein kinase CLK2 (P49760 whole entry): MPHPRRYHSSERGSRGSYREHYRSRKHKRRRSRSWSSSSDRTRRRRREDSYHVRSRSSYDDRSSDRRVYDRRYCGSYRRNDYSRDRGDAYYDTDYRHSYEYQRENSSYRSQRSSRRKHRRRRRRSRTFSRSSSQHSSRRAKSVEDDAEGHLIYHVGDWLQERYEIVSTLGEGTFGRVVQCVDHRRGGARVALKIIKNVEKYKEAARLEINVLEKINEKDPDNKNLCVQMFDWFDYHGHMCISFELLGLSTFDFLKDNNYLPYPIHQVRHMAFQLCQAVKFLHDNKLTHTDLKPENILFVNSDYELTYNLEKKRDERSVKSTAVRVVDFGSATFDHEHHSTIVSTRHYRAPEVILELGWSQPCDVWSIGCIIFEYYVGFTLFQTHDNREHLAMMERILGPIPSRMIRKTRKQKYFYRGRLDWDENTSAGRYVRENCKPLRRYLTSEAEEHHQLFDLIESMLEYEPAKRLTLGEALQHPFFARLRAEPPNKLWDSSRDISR

HCT-116 [3] = assay: Inhibition of cell stemness in human HCT116 cells assessed as morphological alterations at 5 uM after 10 days by microscopic analysis; type: functional, cell-based; details: time 10.0 day
Outline: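 Sorted ALDH⁺ HCT-116 cells, 800/well, in serum-free DMEM with B27 (1:50), EGF 20 ng/mL, β-FGF 10 ng/mL; co-incubated with compound (5 μM) or DMSO vehicle for 10 days; sphere number, diameter and morphology scored from microscopy images; mean ± SD, n = 3.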

HCT-116 [4] = assay: Inhibition of cell stemness in human HCT116 cells assessed as inhibition of CD44+/CD133+ expression at 20 uM after 24 hrs by flow cytometry analysis; type: functional
Outline: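 ALDH⁺ HCT-116 subpopulation sorted by flow cytometry; 2 × 10⁵ cells/well seeded overnight at 37 °C, 5% CO₂; treated 20 μM for 24 h (vehicle DMSO); stained with PE anti-CD133 and FITC anti-CD44 30 min; CD44⁺/CD133⁺ read by flow cytometry.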

IC50 [2] | Structure (SMILES) | IC50 (HT-29) | IC50 (HCT-116 [1]) | IC50 (T-24) | IC50 (MCF7) | IC50 (PC-3) | IC50 (L02) | inhibition (HCT-116 [3]) | inhibition at 20 µM (HCT-116 [4])
– | O=C(OCCOCCOCCO)c1ccc2c(c1)nc(Nc1cccc(Cl)c1)c1ccncc12 | 12.6 µM | 9.71 µM | 14.1 µM | 13.6 µM | 19.2 µM | 30.7 µM | – | –
– | O=C(NO)c1ccc2c(c1)nc(Nc1cccc(Cl)c1)c1ccncc12 | 9.98 µM | 8.62 µM | 3.89 µM | 7.66 µM | 15.1 µM | 21.4 µM | – | –
– | O=C(O)CCCNC(=O)c1ccc2c(c1)nc(Nc1cccc(Cl)c1)c1ccncc12 | 14.5 µM | 24.8 µM | 21.1 µM | 19.6 µM | 4.2 µM | 32.2 µM | – | –
– | O=C(O)CCNC(=O)c1ccc2c(c1)nc(Nc1cccc(Cl)c1)c1ccncc12 | 19.9 µM | 4.6 µM | 24.4 µM | 24.6 µM | 16.2 µM | 72.8 µM | – | –
0.0196 µM | NCCNC(=O)c1ccc2c(c1)nc(Nc1cccc(Cl)c1)c1ccncc12 | 11.4 µM | 7.26 µM | 14.4 µM | 4.88 µM | 5.48 µM | 111 µM | – | –
– | NCCCNC(=O)c1ccc2c(c1)nc(Nc1cccc(Cl)c1)c1ccncc12 | 9.87 µM | 15.9 µM | 37.3 µM | 19.7 µM | 14.1 µM | 85 µM | – | –
– | O=C(OCCC(Cl)Cl)c1ccc2c(c1)nc(Nc1cccc(Cl)c1)c1ccncc12 | 18.4 µM | 20.8 µM | 20.6 µM | 14.2 µM | 13.5 µM | 22 µM | – | –
0.0219 µM | O=C(NCCN1CCOCC1)c1ccc2c(c1)nc(Nc1cccc(Cl)c1)c1ccncc12 | 13.4 µM | 7.98 µM | 8.73 µM | 11 µM | 3.28 µM | 37.8 µM | – | –
0.0247 µM | O=C(NCCBr)c1ccc2c(c1)nc(Nc1cccc(Cl)c1)c1ccncc12 | 8.01 µM | 28.1 µM | 8.95 µM | 14.9 µM | 8.76 µM | 66.7 µM | – | –
0.00238 µM | O=C(OCCO)c1ccc2c(c1)nc(Nc1cccc(Cl)c1)c1ccncc12 | 10.9 µM | 10.9 µM | 16.6 µM | 15.2 µM | 9.15 µM | 45.1 µM | – | –
0.00169 µM | O=C(OCCI)c1ccc2c(c1)nc(Nc1cccc(Cl)c1)c1ccncc12 | 17.1 µM | 17.7 µM | 17.5 µM | 10.7 µM | 10 µM | 43.5 µM | – | –
– | O=C(NCCCO)c1ccc2c(c1)nc(Nc1cccc(Cl)c1)c1ccncc12 | 11.8 µM | 13.7 µM | 18.8 µM | 7.71 µM | 8.94 µM | 74.2 µM | – | –
0.00106 µM | O=C(OCCF)c1ccc2c(c1)nc(Nc1cccc(Cl)c1)c1ccncc12 | 7.8 µM | 4.28 µM | 5.91 µM | 5.98 µM | 6.4 µM | 57.8 µM | – | –
– | CC(=O)c1cc2c(o1)C(=O)c1ccccc1C2=O [NAPABUCASIN] | – | – | – | – | – | – | Active | 89%
– | C#CCNC(=O)c1ccc2c(c1)nc(Nc1cccc(Cl)c1)c1ccncc12 | 16.4 µM | 21.2 µM | 18.5 µM | 13.9 µM | 7.6 µM | 28.4 µM | – | –
– | O=C(OCCc1ccccn1)c1ccc2c(c1)nc(Nc1cccc(Cl)c1)c1ccncc12 | 9.52 µM | 6.91 µM | 22.5 µM | 10.1 µM | 11 µM | 24.9 µM | – | –
– | O=C(NCC(F)F)c1ccc2c(c1)nc(Nc1cccc(Cl)c1)c1ccncc12 | – | 16.5 µM | 18.1 µM | 10.4 µM | 6.12 µM | 18.4 µM | – | –
0.00154 µM | O=C(OCC(F)F)c1ccc2c(c1)nc(Nc1cccc(Cl)c1)c1ccncc12 | 8.09 µM | 7.52 µM | 22.7 µM | 9.85 µM | 22.1 µM | 83.9 µM | – | –
– | CS(=O)(=O)NC(=O)c1ccc2c(c1)nc(Nc1cccc(Cl)c1)c1ccncc12 | 17.8 µM | 13.2 µM | 23.5 µM | 12.2 µM | 4.16 µM | 28.4 µM | – | –
0.0097 µM | COC(=O)CCNC(=O)c1ccc2c(c1)nc(Nc1cccc(Cl)c1)c1ccncc12 | 3.52 µM | 8.13 µM | 10.7 µM | 4.51 µM | 9.94 µM | > 200 µM | – | –
– | O=C(NCCN1CCCCC1)c1ccc2c(c1)nc(Nc1cccc(Cl)c1)c1ccncc12 | 13.8 µM | 8.6 µM | 3.24 µM | 3.74 µM | 6.08 µM | 14.3 µM | – | –
– | O=C(NCCN1CCCC1)c1ccc2c(c1)nc(Nc1cccc(Cl)c1)c1ccncc12 | 7.94 µM | 8.79 µM | 3.23 µM | 8.6 µM | 10.1 µM | 16 µM | – | –
– | COC(=O)CCCNC(=O)c1ccc2c(c1)nc(Nc1cccc(Cl)c1)c1ccncc12 | 20.6 µM | 5.91 µM | 12.9 µM | 19.8 µM | 4.89 µM | 89.1 µM | – | –
– | CN(C)CCNC(=O)c1ccc2c(c1)nc(Nc1cccc(Cl)c1)c1ccncc12 | 5.08 µM | 12.8 µM | 5.93 µM | 6.01 µM | 11.1 µM | 17.3 µM | – | –
